Activity calls are given as the source filed them. The rule behind the calls is not given here.
Legend:
Mus musculus [1] = experiment: Downregulation of Bcl2 protein expression in tumor tissues of Balb/c nude mouse xenografted with human NCI-H460 cells at 25 to 50 mg/kg, ip bid for 13 days measured on day 14 by Western blot analysis; format: functional, organism-based
Mus musculus [2] = experiment: Upregulation of cytochrome-c expression in tumor tissues of Balb/c nude mouse xenografted with human NCI-H460 cells at 25 to 50 mg/kg, ip bid for 13 days measured on day 14 by Western blot analysis; format: functional, organism-based
Summary of the method: (§1)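 Tumors from NCI-H460 xenografted BALB/c nude mice (25 or 50 mg/kg, vehicle 5% DMSO in saline) collected at day 14; protein levels in tumor tissue determined by western blot versus vehicle control.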

NCI-H460 [3] = experiment: Antitumor activity against human NCI-H460 cells xenografted in Balb/c nude mouse assessed as induction of necrosis at 25 to 50 mg/kg, ip bid for 13 days measured on day 14 post last dose by hematoxylin and eosin staining based microscopic method; format: functional, organism-based
HepG2 [4] = experiment: Cell cycle arrest in human HepG2 cells transfected with p53 siRNA assessed as accumulation at G2-phase after 48 hrs by propidium iodide staining based flow cytometry (reference value: 21.72 to 23.39%); format: functional
Mus musculus [5] = experiment: Effect on caspase-3 protein expression in tumor tissues of Balb/c nude mouse xenografted with human NCI-H460 cells at 25 to 50 mg/kg, ip bid for 13 days measured on day 14 by Western blot analysis; format: functional, organism-based
HepG2 [6] = experiment: Induction of apoptosis in human HepG2 cells transfected with p53 siRNA assessed as live cells after 24 hrs by Annexin V-FITC/ propidium iodide staining based flow cytometry (reference value: 69.9 to 70.3%); format: functional
L02 = experiment: Cytotoxicity against human HL-7702 cells after 48 hrs by MTT assay; format: cell-based; conditions: L02, 48 h
Summary of the method: (§2)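 MTT cytotoxicity assay run against HepG2 and BEL-7404 liver cancer, SK-OV-3 ovarian, NCI-H460 large-cell lung cancer and HL-7702 normal liver cells. 5-fluorouracil and cisplatin served as positive controls. IC50 is given as mean ± SD of three repeat experiments.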

HepG2 [7] = experiment: Induction of apoptosis in human HepG2 cells transfected with p53 siRNA assessed as late apoptotic cells after 24 hrs by Annexin V-FITC/ propidium iodide staining based flow cytometry (reference value: 7.99 to 8.6%); format: functional
HepG2 [8] = experiment: Induction of apoptosis in human HepG2 cells transfected with p53 siRNA assessed as early apoptotic cells after 24 hrs by Annexin V-FITC/ propidium iodide staining based flow cytometry (reference value: 5.99 to 6.01%); format: functional
HepG2 [9] = experiment: Cell cycle arrest in human HepG2 cells transfected with p53 siRNA assessed as accumulation at G1-phase after 48 hrs by propidium iodide staining based flow cytometry (reference value: 55.48 to 56.24%); format: functional
SK-OV-3 = experiment: Cytotoxicity against human SKOV3 cells after 48 hrs by MTT assay; format: functional, cell-based; conditions: SK-OV-3, 48 h; summary of the method: as §2
HepG2 [10] = experiment: Upregulation of p53 protein expression in human HepG2 cells at 6 to 10 uM after 12 hrs by Western blot analysis; format: functional, cell-based
Summary of the method: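 HepG2 cell lysates after compound treatment analyzed by western blot for the target protein, compared with untreated negative control.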

NCI-H460 [11] = experiment: Cytotoxicity against human NCI-H460 cells after 48 hrs by MTT assay; format: functional, cell-based; conditions: NCI-H460, 48 h; summary of the method: as §2
Mus musculus [12] = experiment: Toxicity in Kunming mouse assessed as signs of peritonitis or damage to heart at 50 mg/kg/day, ip for 14 consecutive days by microscopic method; format: organism-based; conditions: in vivo
Summary of the method: (§3)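 Kunming mice given 50 mg/kg/day ip in 5% v/v DMSO/saline for 14 days; kidney, heart and liver harvested, sectioned for pathology slices and examined microscopically for peritonitis or organ damage versus control mice.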

Mus musculus [13] = experiment: Toxicity in Balb/c nude mouse xenografted with human NCI-H460 cells assessed as change in body weight at 25 to 50 mg/kg, ip bid for 13 days; format: organism-based; conditions: in vivo, 312 h
Summary of the method: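 SPF BALB/c nude mice bearing NCI-H460 xenografts, randomized and given 25 or 50 mg/kg in 5% DMSO/saline vehicle, with cisplatin 2 mg/kg as positive control; body weight tracked over the 13-day treatment; n = 6.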

HepG2 [14] = experiment: Induction of apoptosis in human HepG2 cells assessed as early apoptotic cells at 8 uM after 24 hrs by Annexin V-FITC/ propidium iodide staining based flow cytometry (reference value: 6.5%); format: functional
HepG2 [15] = experiment: Induction of apoptosis in human HepG2 cells transfected with p53 siRNA assessed as necrotic apoptotic cells after 24 hrs by Annexin V-FITC/ propidium iodide staining based flow cytometry (reference value: 15.6 to 15.7%); format: functional
Mus musculus [16] = experiment: Toxicity in Kunming mouse assessed as change in body weight at 50 mg/kg/day, ip for 14 consecutive days measured daily during compound dosing; format: organism-based; conditions: in vivo
Summary of the method: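 Kunming mice dosed intraperitoneally at 50 mg/kg per day for 14 consecutive days, compound dissolved in 5% v/v DMSO/saline; body weight recorded daily as a systemic toxicity parameter against a control group; six mice per group.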

Mus musculus [17] = experiment: Toxicity in Kunming mouse assessed as signs of peritonitis or damage to liver at 50 mg/kg/day, ip for 14 consecutive days by microscopic method; format: organism-based; conditions: in vivo; summary of the method: as §3
NCI-H460 [18] = experiment: Antitumor activity against human NCI-H460 cells xenografted in Balb/c nude mouse assessed as relative tumor volume increment rate at 25 mg/kg, ip bid for 13 days measured on day 14 post last dose relative to control; format: functional
Summary of the method: (§4)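 SPF BALB/c nude mice carrying NCI-H460 xenografts were randomly grouped and given 25 or 50 mg/kg. Vehicle (5% DMSO in saline, v/v) and cisplatin 2 mg/kg were the controls, n = 6 per group. Tumour volume was followed to give the relative tumour increment rate (T/C, %). Tumours were harvested and weighed on day 14 to give the weight inhibitory rate.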

HepG2 [19] = experiment: Cytotoxicity against human HepG2 cells after 48 hrs by MTT assay; format: functional, cell-based; conditions: HepG2, 48 h; summary of the method: as §2
NCI-H460 [20] = experiment: Antitumor activity against human NCI-H460 cells xenografted in Balb/c nude mouse assessed as relative tumor volume increment rate at 50 mg/kg, ip bid for 13 days measured on day 14 post last dose relative to control; format: functional; summary of the method: as §4
Mus musculus [21] = experiment: Toxicity in Kunming mouse assessed as signs of peritonitis or damage to kidney at 50 mg/kg/day, ip for 14 consecutive days by microscopic method; format: organism-based; conditions: in vivo; summary of the method: as §3
Mus musculus [22] = experiment: Upregulation of caspase-9 protein expression in tumor tissues of Balb/c nude mouse xenografted with human NCI-H460 cells at 25 to 50 mg/kg, ip bid for 13 days measured on day 14 by Western blot analysis; format: functional, organism-based; summary of the method: as §1
NCI-H460 [23] = experiment: Antitumor activity against human NCI-H460 cells xenografted in Balb/c nude mouse assessed as tumor growth inhibition at 25 mg/kg, ip bid for 13 days measured on day 14 post last dose relative to control; format: functional; conditions: read-out: TGI; summary of the method: as §4
NCI-H460 [24] = experiment: Antitumor activity against human NCI-H460 cells xenografted in Balb/c nude mouse assessed as tumor growth inhibition at 50 mg/kg, ip bid for 13 days measured on day 14 post last dose relative to control; format: functional; conditions: read-out: TGI; summary of the method: as §4
BEL-7404 tumor cell line = experiment: Cytotoxicity against human Bel7404 cells after 48 hrs by MTT assay; format: functional, cell-based; conditions: BEL-7404, 48 h; summary of the method: as §2
HepG2 [25] = experiment: Cell cycle arrest in human HepG2 cells transfected with p53 siRNA assessed as accumulation at S-phase after 48 hrs by propidium iodide staining based flow cytometry (reference value: 20.37 to 22.8%); format: functional

SMILES	Activity (Mus musculus [1])	Activity (Mus musculus [2])	Activity (NCI-H460 [3])	Activity (HepG2 [4]) [%]	Activity (Mus musculus [5])	Activity (HepG2 [6]) [%]	IC50 (L02) [µM]	Activity (HepG2 [7]) [%]	Activity (HepG2 [8]) [%]	Activity (HepG2 [9]) [%]	IC50 (SK-OV-3) [µM]	IC50 (NCI-H460 [11]) [µM]	Activity (Mus musculus [12])	Activity (Mus musculus [13])	Activity (HepG2 [15]) [%]	Activity (Mus musculus [16])	Activity (Mus musculus [17])	T/C (NCI-H460 [18]) [%]	IC50 (HepG2 [19]) [µM]	T/C (NCI-H460 [20]) [%]	further results
O=c1[nH]c2ccccc2cc1-c1nc2cc(Cl)ccc2[nH]1	Active	Active	Active	32.3	inactive	74.8	> 100	7.62	11.5	46.86	10.5	14.7	Non-Toxic	Non-Toxic	6.08	Non-Toxic	Non-Toxic	40.6	8.45	30.7	Activity (HepG2 [10]): Active; Activity (HepG2 [14]): 35.9%; Activity (Mus musculus [21]): Non-Toxic; Activity (Mus musculus [22]): Active; inhibition in vivo at 25 mg/kg (NCI-H460 [23]): 51.9%; inhibition in vivo at 50 mg/kg (NCI-H460 [24]): 66.9%; IC50 (BEL-7404 tumor cell line): 16.5 µM; Activity (HepG2 [25]): 20.84%
O=c1[nH]c2cc3c(cc2cc1-c1nc2cc(Cl)ccc2[nH]1)OCO3	Active	Active	Active	18.96	inactive	74.6	> 100	7.96	11.2	74.18	24.7	30.4	Non-Toxic	Non-Toxic	6.29	Non-Toxic	Non-Toxic	48.8	10.6	38.1	Activity (Mus musculus [21]): Non-Toxic; Activity (Mus musculus [22]): Active; inhibition in vivo at 25 mg/kg (NCI-H460 [23]): 46.2%; inhibition in vivo at 50 mg/kg (NCI-H460 [24]): 55.1%; IC50 (BEL-7404 tumor cell line): 9.06 µM; Activity (HepG2 [25]): 6.86%
